Laboratory results as given in ChEMBL document CHEMBL3792331, “Identification and synthesis of potent and selective pyridyl-isoxazole based agonists of sphingosine-1-phosphate 1 (S1P1)” (Bioorg Med Chem Lett, 2016).

What was measured:
[1] = tested on: Plasma; assay: Ratio of plasma concentration Lewis rat at 1 mg/kg, po after 4 hrs to plasma concentration Lewis rat at 1 mg/kg, po after 24 hrs; type: ADME, organism-based; conditions: in vivo
Method in brief: (§1)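 Lewis rats given 1.0 mg/kg orally as solution or suspension in vehicle. Plasma drug concentration measured in blood drawn at 4 h and 24 h; 4 h/24 h ratio taken from these values.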

[2] = tested on: Rattus norvegicus; assay: Reduction in circulating lymphocytes in Lewis rat at 1 mg/kg, po after 24 hrs; type: functional
Method in brief: (§2)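 Healthy Lewis rats dosed orally with test article as solution or suspension in vehicle, or vehicle alone. Blood drawn at 4 h and 24 h. Circulating lymphocyte percentage measured by hematology analyzer, expressed as reduction versus the vehicle group. Group average, n = 3–4.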

[3] = Plasma concentration Lewis rat at 1 mg/kg, po after 4 hrs; type: ADME, organism-based; method in brief: as §1
[4] = tested on: Rattus norvegicus; assay: Reduction in circulating lymphocytes in Lewis rat at 1 mg/kg, po after 4 hrs; type: functional; method in brief: as §2
[5] = Plasma concentration Lewis rat at 1 mg/kg, po after 24 hrs; type: ADME, organism-based; method in brief: as §1
[6] = biological target: Sphingosine 1-phosphate receptor 3 (Homo sapiens, UniProt Q99500); assay: Agonist activity at human S1P3 receptor expressed in EDG3-Ga15-bla HEK293T cell membranes assessed as stimulation of [35S]GTPgamma binding incubated for 45 mins by liquid scintillation counting method; set-up: species or system HEK-293T
Chain of Sphingosine 1-phosphate receptor 3 (Q99500 whole entry): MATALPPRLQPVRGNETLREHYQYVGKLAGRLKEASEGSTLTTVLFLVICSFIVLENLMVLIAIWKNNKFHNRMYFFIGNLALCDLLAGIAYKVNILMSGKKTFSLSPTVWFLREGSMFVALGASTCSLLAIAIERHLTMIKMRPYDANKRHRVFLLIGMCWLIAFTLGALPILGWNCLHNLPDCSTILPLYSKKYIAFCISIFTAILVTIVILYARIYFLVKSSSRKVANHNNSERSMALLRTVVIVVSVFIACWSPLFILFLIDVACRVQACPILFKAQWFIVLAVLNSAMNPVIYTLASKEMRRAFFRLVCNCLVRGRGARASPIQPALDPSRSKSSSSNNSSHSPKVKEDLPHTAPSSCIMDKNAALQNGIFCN
Method in brief: (§3)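 Membranes from S1P1/CHO cells (S1P1) or EDG3-Ga15-bla HEK293T cells (S1P3), final protein […], with 3-fold compound dilutions. Buffer: 20 mM HEPES pH 7.5, 10 mM MgCl2, 150 mM NaCl, 1 mM EGTA, 1 mM DTT, GDP, 0.1% fatty acid free BSA, saponin. [35S]GTP 0.2 nM final. Room temperature, 45 min. Filtered, washed with water, dried 60 °C. EC50 taken at 50% of each compound's Ymax.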

[7] = Selectivity index, ratio of EC50 for agonist activity at human S1P3 receptor expressed in EDG3-Ga15-bla HEK293T cell membranes to EC50 for agonist activity at human S1P1 receptor expressed in CHO cell membranes; type: cell-based
Method in brief: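 S1P3/S1P1 ratio of GTPγ[35S] EC50s. Membranes from EDG3-Ga15-bla HEK293T (S1P3) or S1P1/CHO cells, […], 0.2 nM final [35S]GTP. HEPES pH 7.5 buffer with MgCl2, NaCl, EGTA, DTT, GDP, BSA and saponin. 45 min at room temperature, filtration read-out. Each EC50 taken at 50% of the compound's own Ymax.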

[8] = biological target: Sphingosine 1-phosphate receptor 1 (Homo sapiens, UniProt P21453); assay: Agonist activity at human S1P1 receptor expressed in CHO cell membranes assessed as stimulation of [35S]GTPgamma binding incubated for 45 mins by liquid scintillation counting method; method in brief: as §3
Chain of Sphingosine 1-phosphate receptor 1 (P21453 whole entry): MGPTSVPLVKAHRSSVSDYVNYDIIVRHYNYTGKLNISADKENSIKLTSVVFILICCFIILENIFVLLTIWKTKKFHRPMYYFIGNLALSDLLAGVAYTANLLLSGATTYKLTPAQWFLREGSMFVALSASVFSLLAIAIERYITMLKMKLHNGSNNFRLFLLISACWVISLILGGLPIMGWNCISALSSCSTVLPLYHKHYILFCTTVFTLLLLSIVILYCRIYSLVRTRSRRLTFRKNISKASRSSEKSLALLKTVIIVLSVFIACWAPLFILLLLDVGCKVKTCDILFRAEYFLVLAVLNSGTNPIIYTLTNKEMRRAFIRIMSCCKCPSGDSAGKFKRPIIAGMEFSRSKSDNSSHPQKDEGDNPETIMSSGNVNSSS

Compound	Ratio [1]	inhibition in vivo at 1 mg/kg [2]	concentration at 4 h [3]	inhibition in vivo at 1 mg/kg [4]	concentration at 24 h [5]	EC50 [6]	Ratio EC50 [7]	EC50 [8]
O=C(O)C1CN(Cc2ccc(-c3noc(-c4onc(-c5ccccc5)c4C(F)(F)F)n3)cc2)C1	3	91%	2130 nM	78%				
CC(C)c1c(-c2nc(-c3ccc(CN4CC(C(=O)O)C4)cc3)no2)noc1-c1ccccn1	22	64%	686 nM	84%	31 nM	8.2 µM	8200	
CCCc1c(-c2ccccn2)noc1-c1nc(-c2ccc(CN3CC(C(=O)O)C3)cc2)no1	12	85%	318 nM	82%	26 nM	0.63 µM	3000	0.00021 µM
